Screening results deposited in PubChem by several laboratories.
Most compounds without a hit are left out; they make up all but 3.1% or so of the library.
MEKK3 PB1 HTS = raises or lowers MEK5 binding to the human MEKK3 PB1 domain; Q99759; bead-based flow cytometry, Alexa488-MEK5 binding to MEKK3; actives lie on both sides; 0 = blocked by unlabeled MEK5, 100 = vehicle; binding response (% of control), % at 10 µM; 290,000 tested, 1.4% active;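 active = binding response more than 3 SD above or below the average of its plate-row segment, actives on both sides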;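 note: Alexa488 bead fluorescence after subtracting the streptavidin-only scavenger bead signal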
Target sequence (Q99759 whole entry, looked up, the tested form may be a part): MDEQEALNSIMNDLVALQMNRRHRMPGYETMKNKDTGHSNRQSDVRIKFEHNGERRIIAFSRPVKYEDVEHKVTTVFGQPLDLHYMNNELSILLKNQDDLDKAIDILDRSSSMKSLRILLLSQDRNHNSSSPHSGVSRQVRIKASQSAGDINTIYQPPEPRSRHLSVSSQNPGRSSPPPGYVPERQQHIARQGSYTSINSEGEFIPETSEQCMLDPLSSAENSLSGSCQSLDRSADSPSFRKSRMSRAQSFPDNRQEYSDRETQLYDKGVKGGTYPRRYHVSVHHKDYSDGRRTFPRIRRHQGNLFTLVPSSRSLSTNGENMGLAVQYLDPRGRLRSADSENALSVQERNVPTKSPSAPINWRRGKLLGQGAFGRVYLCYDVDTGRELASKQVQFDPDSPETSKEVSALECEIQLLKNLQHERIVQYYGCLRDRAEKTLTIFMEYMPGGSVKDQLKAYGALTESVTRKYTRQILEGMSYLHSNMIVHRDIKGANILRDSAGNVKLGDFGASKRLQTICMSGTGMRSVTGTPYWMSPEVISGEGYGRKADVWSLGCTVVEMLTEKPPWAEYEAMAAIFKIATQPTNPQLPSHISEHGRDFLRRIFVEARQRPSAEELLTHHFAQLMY
UBC13 inh = inhibitors of human UBC13 polyubiquitin chain formation; P61088; TR-FRET; inhibition, % at 20 µM; 330,000 tested, 0.47% active; AID 485273; in the data active = inhibition above about 45%, passing the limit was not always enough
Target sequence (P61088 whole entry, looked up): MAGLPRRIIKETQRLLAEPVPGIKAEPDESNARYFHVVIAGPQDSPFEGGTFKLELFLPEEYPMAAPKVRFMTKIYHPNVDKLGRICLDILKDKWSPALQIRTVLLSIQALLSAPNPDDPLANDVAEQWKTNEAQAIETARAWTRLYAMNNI
Apaf-1 inh = human Apaf-1 inhibition | 330,000 tested, 0.71% active | inhibition, % at 20 µM | reconstituted apoptosome caspase-3 activity, DEVD-Rh110 fluorescence | O14727; active = inhibition of at least 40% at 20 µM
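Material: reconstituted apoptosome with Apaf-1, cytochrome c, caspase-9, procaspase-3, dATP. Technique: Rh110 fluorescence intensity. Buffer or medium: pH 7.5 Hepes buffer with CHAPS, BSA, DTT. Times: 30 min plus 50 min, RT.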
MEKK2 mut-MEK5 = signal of MEK5 binding to mutant human MEKK2 PB1 domain; bead flow cytometry, Alexa488-MEK5 binding to MEKK2 mutant; percent response, % at 10 µM; 290,000 tested, 0.35% active; in the data active = percent response above about 24%, passing the limit was not always enough
PREPL inh = human PREPL enzyme inhibition; Q4J6C6; recombinant PREPL, fluorescence polarization activity-based probe; inhibition, % at 5.96 µM; 320,000 tested, 0.68% active; in the data active = inhibition above about 43%
MEKK2 WT-MEK5 = raises or lowers MEK5 binding to wildtype human MEKK2 PB1 domain. Q9Y2U5. bead flow cytometry, Alexa488-MEK5 binding to MEKK2 WT; actives lie on both sides. binding response (% of control), % at 10 µM. 290,000 tested, 1.1% active. AID 1531; in the data active = binding response below about 67% or above about 130%
MEKK2wt confirm = raises or lowers MEK5 binding to wildtype human MEKK2, retest. shares compounds with MEKK3 PB1 HTS. bead flow cytometry, Alexa488-MEK5 binding to MEKK2 WT; actives lie on both sides. binding response (% of control), % at 10 µM. 5,900 tested, 2.4% active. AID 1892; in the data active = binding response below about 16% or above about 210%; inactive = in between
MEKK2mut confirm = signal of MEK5 binding to mutant human MEKK2, retest. shares compounds with MEKK3 PB1 HTS. bead flow cytometry, Alexa488-MEK5 binding to MEKK2 mutant. percent response, % at 10 µM. 5,900 tested, 2% active. AID 1893; in the data active = percent response mostly above about 71%, no sharp cut-off; inactive = mostly below about 38%;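 note: higher means compound restores mutant binding toward wildtype level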
MEKK3-MEK5 inh = confirmation of inhibitors of MEK5 binding to human MEKK3. shares compounds with MEKK3 PB1 HTS. bead flow cytometry, Alexa488-MEK5 binding to MEKK3; stronger effect = lower value. binding response (% of control), % at 10 µM. 5,900 tested, 1.8% active;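 active = binding response below 72% of control, or above a set upper limit, though filed actives all read lower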
Of the large screens only hits and unclear results are named; the others gave an inactive call (follow-up assays come after a bar, where shown); [ ] = dose if it differs, or a comment.

N=c1n(CCN2CCOCC2)c2ccccc2n1CC(=O)c1cccc([N+](=O)[O-])c1	MEKK3 PB1 HTS 12.0[inhibitor], MEKK2 WT-MEK5 22.0[inhibitor] | MEKK2wt confirm inactive | MEKK2mut confirm inactive | MEKK3-MEK5 inh inactive
CCOC(=O)C1CCCN(S(=O)(=O)CCNC(=O)c2ccc(F)cc2)C1 (centres undefined)	none (no result: MEKK3 PB1 HTS, MEKK2 mut-MEK5, MEKK2 WT-MEK5)
Cc1cc(C)c(NC(=O)c2ccc(CNS(=O)(=O)c3cc(C(F)(F)F)ccc3Cl)cc2)c(C)c1	MEKK3 PB1 HTS 130.0 | MEKK2wt confirm inactive | MEKK2mut confirm inactive | MEKK3-MEK5 inh inactive
COc1ccc(NC(=O)CCSc2nc(C)cs2)cc1	none
Cc1nc2cc(NC(=O)c3cccc(S(C)(=O)=O)c3)ccc2o1	none
O=C(Nc1cccc(OC(=O)c2ccco2)c1)c1ccco1	MEKK3 PB1 HTS 0.0[inhibitor], MEKK2 WT-MEK5 -1.0[inhibitor] | MEKK2wt confirm inactive | MEKK2mut confirm inactive | MEKK3-MEK5 inh inactive
COc1ccc(S(=O)(=O)N[C@@H](CC(C)C)C(=O)O)cc1	MEKK3 PB1 HTS 80.0[inhibitor] | MEKK2wt confirm inactive | MEKK2mut confirm inactive | MEKK3-MEK5 inh inactive
Cc1ccc(C2(CCNCc3ccc(N(C)C)cc3)CCOC(C(C)C)C2)cc1 (centres undefined)	MEKK2 WT-MEK5 149.0 | MEKK2wt confirm inactive | MEKK2mut confirm inactive | MEKK3-MEK5 inh inactive
Cc1cc(C)c([N+](=O)[O-])cc1-c1ccc(/C=N/c2c(-c3ccco3)nc3ccccn23)o1	MEKK2 WT-MEK5 -3.0[inhibitor] | MEKK2wt confirm inactive | MEKK2mut confirm inactive | MEKK3-MEK5 inh inactive
CCc1ccccc1NC(=O)COc1ccc2c(=O)c(Oc3cc(C)ccc3C)coc2c1	none
O=C(COC(=O)COc1ccccc1)Nc1ccccc1OC(F)F	MEKK3 PB1 HTS 72[inhibitor] | MEKK2wt confirm inactive | MEKK2mut confirm inactive | MEKK3-MEK5 inh inactive
Cc1ccc(C(C)C)c(OCCNCc2ccccc2)c1	MEKK2 WT-MEK5 134 | MEKK2wt confirm inactive | MEKK2mut confirm inactive | MEKK3-MEK5 inh inactive
N#Cc1ccc(C(=O)N2CCN(C(=O)C3CCCO3)CC2)cc1 (centres undefined)	none (no result: MEKK3 PB1 HTS, MEKK2 mut-MEK5, MEKK2 WT-MEK5)
CC(C)c1ccccc1NC(=O)COc1ccc2c(=O)c(Oc3ccc4ccccc4c3)coc2c1	MEKK3 PB1 HTS 184 | MEKK2wt confirm inactive | MEKK2mut confirm inactive | MEKK3-MEK5 inh inactive
O=C(O)C1CCCCC1C(=O)Nc1ccc(Cl)cc1Cl (centres undefined)	none
CN1/C(=C\C=Nc2cc(S(=O)(=O)N3CCOCC3)ccc2N2CCOCC2)C(C)(C)c2ccccc21	MEKK3 PB1 HTS 137 | MEKK2wt confirm inactive | MEKK2mut confirm inactive | MEKK3-MEK5 inh inactive
Cc1ccc(CN2CCSc3ccc(C(=O)NCc4ccco4)cc32)cc1	MEKK3 PB1 HTS 56.0[inhibitor], MEKK2 WT-MEK5 58.0[inhibitor] | MEKK2wt confirm inactive | MEKK2mut confirm inactive | MEKK3-MEK5 inh inactive
Cc1ccc(S(=O)(=O)N(C)c2ccc(OC(=O)c3cccs3)cc2)cc1	none (no result: MEKK3 PB1 HTS, MEKK2 mut-MEK5, MEKK2 WT-MEK5)
CCCCNC(=O)N1CCN(c2ccnc3cc(Cl)ccc23)CC1	none
C[C@@H]1CC[C@]2(O[C@H](CCO)C[C@H](O)[C@H]2O)O1	none
FC(F)(F)c1cc(N2CCN(Cc3ccccc3)CC2)c2ccccc2n1	MEKK3 PB1 HTS 75.0[inhibitor] | MEKK2wt confirm inactive | MEKK2mut confirm inactive | MEKK3-MEK5 inh inactive
O=C(C[n+]1ccc(C(=O)NCCCO)cc1)c1cccc(Br)c1	MEKK3 PB1 HTS 130.0 | MEKK2wt confirm inactive | MEKK2mut confirm inactive | MEKK3-MEK5 inh inactive
COc1ccc(S(=O)(=O)N(CC(=O)NCC2CCCO2)C2CCCCC2)cc1OC (centres undefined)	none
O=C(CCc1ccccc1)Nc1cc(S(=O)(=O)N2CCOCC2)ccc1N1CCCC1	none (no result: MEKK3 PB1 HTS, MEKK2 mut-MEK5, PREPL inh, MEKK2 WT-MEK5)
Cc1ccc(Cc2nnc3n(-c4ccccc4)nc(C(=O)c4ccccc4)n3c2=O)cc1	MEKK3 PB1 HTS 65[inhibitor] | MEKK2wt confirm inactive | MEKK2mut confirm inactive | MEKK3-MEK5 inh inactive
CCN(CC)C(=O)C1CCCN(C(=O)c2oc3ccc(C)cc3c2C)C1 (centres undefined)	none
O=C(Nc1nccs1)c1ccc(-c2ccc(F)cc2)o1	none
O=C(Nc1cccc2ncccc12)c1ccc(F)cc1	MEKK3 PB1 HTS 132 | MEKK2wt confirm inactive | MEKK2mut confirm inactive | MEKK3-MEK5 inh inactive
CCN(CC)c1ccc(C(=O)NN)cc1	none
N#C/C(=C\c1ccncc1)c1nc2ccccc2o1	none
Brc1ccc(CNCCCSc2ncccn2)cc1	none
CCOc1ccc(C(=O)COC(=O)c2cc(=O)[nH]c3ccccc23)cc1	none (no result: MEKK3 PB1 HTS, MEKK2 mut-MEK5, MEKK2 WT-MEK5)
COC(=O)/C(=C\c1ccc2c(c1)c1ccccc1n2C)NC(=O)c1ccccc1	MEKK3 PB1 HTS 2.0[inhibitor], MEKK2 WT-MEK5 2.0[inhibitor] | MEKK2wt confirm inactive | MEKK2mut confirm inactive | MEKK3-MEK5 inh inactive
CC(=O)N1CCN(c2ccccc2NC(=O)COc2ccc(Cl)cc2Cl)CC1	none
CCOC(=O)CNC(=O)CSc1nnc(Cn2cnc3ccccc32)n1C	MEKK3 PB1 HTS 126.0 | MEKK2wt confirm inactive | MEKK2mut confirm inactive | MEKK3-MEK5 inh inactive
C=CCOc1ccc(CN(C)CC(O)COc2ccc(CCC(C)=O)cc2)cc1 (centres undefined)	none
O=C1c2ccccc2C(=O)C12OC2c1cccc2ccccc12 (centres undefined)	MEKK3 PB1 HTS 157.0, Apaf-1 inh 94.5 | MEKK2wt confirm inactive | MEKK2mut confirm inactive | MEKK3-MEK5 inh inactive
CCCc1cc(=O)[nH]c(SCC(=O)Nc2nc(-c3ccccc3)cs2)n1	none
CCOc1cc(-c2sc(Nc3cc(C)ccc3OC)n[n+]2-c2ccccc2)ccc1OC	none (no result: MEKK3 PB1 HTS, MEKK2 mut-MEK5, MEKK2 WT-MEK5)
COCCOC(=O)c1c(N)n(CCCN2CCOCC2)c2nc3ccccc3nc12	none
CC(=O)N(C)c1ccc(C(O)(C(F)(F)F)C(F)(F)F)cc1	none
c1csc(-c2cn3ccc4ccccc4c3n2)c1	MEKK3 PB1 HTS 6.0[inhibitor], MEKK2 WT-MEK5 7.0[inhibitor] | MEKK2wt confirm inactive | MEKK2mut confirm inactive | MEKK3-MEK5 inh inactive
